The record followed here is ChEMBL document CHEMBL1137866, “N-(1-Benzylpyrrolidin-3-yl)arylbenzamides as potent and selective human dopamine D4 antagonists” (Bioorg Med Chem Lett, 2004).

pIC50, pKi: −log10 of the molar value. The source made the active and inactive calls. The rule behind the calls is not given here.

The target of test [1] is T1, D(4) dopamine receptor (Homo sapiens, UniProt P21917).
T1 sequence (P21917 whole entry): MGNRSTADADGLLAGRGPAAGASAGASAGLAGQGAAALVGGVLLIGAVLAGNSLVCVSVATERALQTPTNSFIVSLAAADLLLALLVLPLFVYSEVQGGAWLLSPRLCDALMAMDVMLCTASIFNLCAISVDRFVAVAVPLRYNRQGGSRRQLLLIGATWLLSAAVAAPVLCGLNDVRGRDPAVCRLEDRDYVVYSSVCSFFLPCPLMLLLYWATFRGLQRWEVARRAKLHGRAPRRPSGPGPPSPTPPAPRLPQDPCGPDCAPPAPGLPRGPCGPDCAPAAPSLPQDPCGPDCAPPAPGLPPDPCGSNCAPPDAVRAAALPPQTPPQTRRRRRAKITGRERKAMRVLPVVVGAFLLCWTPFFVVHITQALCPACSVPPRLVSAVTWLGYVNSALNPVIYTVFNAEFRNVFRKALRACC
Put plainly: Ability to displace [3H]spiperone from human Dopamine receptor D4.2 stably transfected in human embryonic kidney […] cells. Summed up:
(§1)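 Radioligand binding on stably transfected cell lines: hD4 (D4.2 subtype) in HEK […] cells and hD2 (short isoform) in GH4C1 rat pituitary cells. Ki derived by Cheng–Prusoff transformation, reported as mean of at least two determinations ± SEM.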

Test [2] addresses T2, D(2) dopamine receptor (Homo sapiens, UniProt P14416). Put plainly: Ability to displace [3H]spiperone from human Dopamine receptor D2S stably transfected in GH4C1 (rat pituitary) cells. Format: cell-based, Pituitary gland cell. The method, boiled down: as §1
Test [3] has as its target T3, Adrenergic receptor alpha-1 (Rattus norvegicus, UniProt P15823+P23944+P43140).
T3 sequence (P15823 whole entry): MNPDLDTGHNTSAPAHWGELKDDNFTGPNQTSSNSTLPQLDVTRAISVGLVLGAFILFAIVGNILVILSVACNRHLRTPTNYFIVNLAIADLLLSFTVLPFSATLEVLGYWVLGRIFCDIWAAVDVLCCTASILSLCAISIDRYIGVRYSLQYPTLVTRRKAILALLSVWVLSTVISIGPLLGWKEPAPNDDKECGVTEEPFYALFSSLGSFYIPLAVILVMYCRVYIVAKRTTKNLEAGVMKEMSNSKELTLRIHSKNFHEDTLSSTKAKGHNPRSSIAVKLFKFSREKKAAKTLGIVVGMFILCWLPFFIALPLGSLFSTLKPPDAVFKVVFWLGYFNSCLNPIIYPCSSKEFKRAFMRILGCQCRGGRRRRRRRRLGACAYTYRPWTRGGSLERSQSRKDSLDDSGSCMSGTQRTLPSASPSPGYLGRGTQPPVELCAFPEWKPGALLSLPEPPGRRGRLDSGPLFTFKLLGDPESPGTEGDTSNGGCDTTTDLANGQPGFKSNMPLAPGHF
T3 sequence (P23944 whole entry): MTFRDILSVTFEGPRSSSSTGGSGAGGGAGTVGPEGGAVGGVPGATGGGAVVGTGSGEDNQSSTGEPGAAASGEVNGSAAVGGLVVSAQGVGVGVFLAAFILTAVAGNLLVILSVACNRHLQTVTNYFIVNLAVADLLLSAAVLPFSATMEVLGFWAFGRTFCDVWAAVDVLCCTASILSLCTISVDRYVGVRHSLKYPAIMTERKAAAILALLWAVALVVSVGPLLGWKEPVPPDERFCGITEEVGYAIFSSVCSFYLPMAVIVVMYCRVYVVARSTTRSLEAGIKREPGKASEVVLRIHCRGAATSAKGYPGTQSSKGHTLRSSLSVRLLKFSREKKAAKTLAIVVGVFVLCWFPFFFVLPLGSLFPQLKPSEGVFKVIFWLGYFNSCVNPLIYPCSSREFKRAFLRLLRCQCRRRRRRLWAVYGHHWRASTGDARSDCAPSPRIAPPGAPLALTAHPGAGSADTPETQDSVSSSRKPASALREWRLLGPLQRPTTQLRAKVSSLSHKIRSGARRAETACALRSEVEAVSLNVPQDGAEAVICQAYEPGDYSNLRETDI
T3 sequence (P43140 whole entry): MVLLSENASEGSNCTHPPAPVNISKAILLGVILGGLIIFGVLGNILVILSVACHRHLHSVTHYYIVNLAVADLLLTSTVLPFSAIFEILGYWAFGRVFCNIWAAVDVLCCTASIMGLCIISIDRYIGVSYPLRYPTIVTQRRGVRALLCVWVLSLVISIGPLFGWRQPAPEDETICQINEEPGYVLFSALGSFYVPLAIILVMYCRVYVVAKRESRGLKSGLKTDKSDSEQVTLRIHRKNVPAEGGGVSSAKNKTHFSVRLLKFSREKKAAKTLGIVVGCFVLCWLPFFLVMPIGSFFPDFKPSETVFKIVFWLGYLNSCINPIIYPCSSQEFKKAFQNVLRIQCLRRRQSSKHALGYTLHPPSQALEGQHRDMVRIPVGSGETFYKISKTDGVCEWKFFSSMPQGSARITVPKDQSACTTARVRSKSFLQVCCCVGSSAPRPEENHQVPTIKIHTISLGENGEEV
The test can be described thus: Binding affinity towards Alpha-1 adrenergic receptor using 7-methoxy-[3H]-prazosin as radioligand in rat frontal cortex tissue. In kind it is tissue-based. Summed up: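 Rat frontal cortex tissue as α1 receptor source, 7-methoxy-[3H]-prazosin as radioligand, clozapine as reference. Ki obtained by Cheng–Prusoff transformation; mean of at least two determinations ± SEM.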

Test [4] deals with T2, D(2) dopamine receptor. The test can be described thus: Inhibition of [3H]spiperone binding to human Dopamine receptor D2S stably transfected in GH4C1 (rat pituitary) cells at 100 nM. The settings on record: Pituitary gland cell.
The target in test [5] is T4, Adrenergic receptor alpha-1 (Rattus norvegicus) (UniProt P15823+P23944+P43140). Put plainly: Inhibition of 7-methoxy-[3H]-prazosin binding to Alpha-1 adrenergic receptor in rat frontal cortex tissue at 100 nM.
Test [6] deals with T5, D(4) dopamine receptor (Homo sapiens) (UniProt P21917).
T5 sequence (whole entry): T1 sequence (P21917 whole entry)
Put plainly: Inhibition of [3H]spiperone binding to human Dopamine receptor D4.2 stably transfected in human embryonic kidney […] cells at 100 nM.

The target of test [7] is T1, D(4) dopamine receptor. Put plainly: Inhibitory concentration required to reverse the dopamine inhibition of forskolin-stimulated adenyl cyclase activity in CHO cells stably expressing hD4 receptor. In kind it is functional, cell-based.
The target of test [8] is T4, Adrenergic receptor alpha-1 (Rattus norvegicus). Put plainly: Inhibition of 7-methoxy-[3H]-prazosin binding to Alpha-1 adrenergic receptor in rat frontal cortex tissue at 100 nM; IA denotes inactive.
Test [9] deals with T2, D(2) dopamine receptor. Put plainly: Inhibition of [3H]spiperone binding to human Dopamine receptor D2S stably transfected in GH4C1 (rat pituitary) cells at 100 nM; IA denotes inactive. The settings on record: Pituitary gland cell.

T2 sequence (P14416 whole entry): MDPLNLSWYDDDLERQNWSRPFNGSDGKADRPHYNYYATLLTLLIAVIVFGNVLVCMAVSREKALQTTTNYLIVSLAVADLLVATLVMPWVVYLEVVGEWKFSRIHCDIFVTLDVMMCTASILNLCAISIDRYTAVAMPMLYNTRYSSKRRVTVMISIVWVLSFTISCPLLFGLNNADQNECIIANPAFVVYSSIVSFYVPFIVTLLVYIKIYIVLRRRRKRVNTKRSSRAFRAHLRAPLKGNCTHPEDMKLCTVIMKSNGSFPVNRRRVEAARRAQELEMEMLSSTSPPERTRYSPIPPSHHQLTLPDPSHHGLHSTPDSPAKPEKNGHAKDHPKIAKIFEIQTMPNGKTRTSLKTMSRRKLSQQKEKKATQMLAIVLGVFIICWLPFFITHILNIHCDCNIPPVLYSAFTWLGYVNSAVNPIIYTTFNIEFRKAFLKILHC

What is called pKi is the negative decadic logarithm of the Ki, by convention in mol/L. Higher therefore signals a small Ki. What is called Ki is the dissociation constant of the complex between target and ligand, obtained from inhibition or displacement. A higher Ki goes with a looser hold on the target. Regarding `O=C(N[C@H]1CCN(Cc2ccccc2)C1)c1cccc(-c2ccsc2)c1`, the pKi in [1] is 8.70; in test [2], 7.15. In test [3], this molecule showed a Ki of 140 nM.
Turning to `O=C(NC1CCN(Cc2ccccc2)C1)c1cccc(-c2ccccc2)c1` (configuration not stated), the pKi is 8.40 in [1] and 6.82 in test [2].
Taken in the same sequence, the figures for `CSc1ccc(-c2ccc(C(=O)NC3CCN(Cc4ccccc4)C3)cc2)cc1` (configuration not stated) were 7.77 and 5.40.
In the same order, the values of `O=Cc1ccc(-c2ccc(C(=O)NC3CCN(Cc4ccccc4)C3)cc2)cc1` (configuration not stated) are 7.15 and 5.43.
For the molecule `O=C(N[C@H]1CCN(Cc2ccccc2)C1)c1ccc(-c2cccs2)cc1`, the results for the pKi in test [1] and in test [2] were 8.52 and 6.01, respectively. In test [3], this molecule came in with a Ki of 1200 nM.
A word on the inhibition: it is the percentage by which the read-out fell short of the control. With `CN(C(=O)c1ccc(-c2ccsc2)cc1)[C@H]1CCN(Cc2ccccc2)C1`, the inhibition in [4] was determined as 7.4%; in test [5], 0.29%; in test [6], 40%.
For `O=C(N[C@H]1CCN(Cc2ccccc2)C1)c1cccc(-c2cccs2)c1`, the values for the pKi in test [1] and in test [2] were 8.82 and 7.22, respectively. The Ki in test [3] stood at 160 nM.
`O=C(NC1CCN(Cc2ccccc2)C1)c1ccc(-c2cccc(F)c2)cc1` (configuration not stated): the values for the pKi in test [1] and in test [2] were 7.77 and 5.40, respectively.
Take `O=C(N[C@@H]1CCN(Cc2ccccc2)C1)c1ccc(-c2cccs2)cc1`: the values for the pKi in [1] and in [2] were 7.62 and 5.82, respectively. In addition, the Ki in test [3] came to 330 nM.
Take `O=Cc1ccccc1-c1ccc(C(=O)NC2CCN(Cc3ccccc3)C2)cc1` (configuration not stated): the pKi in [1] was 7.44; in test [2], 5.51.
Regarding `O=C(N[C@@H]1CCN(Cc2ccccc2)C1)c1cccc(-c2ccsc2)c1`, the pKi in test [1] is 8.47; in test [2] it was 7.03. Also, in test [3], the Ki was 170 nM.
Taken in the same sequence, the figures for `O=C(N[C@@H]1CCN(Cc2ccccc2)C1)c1ccc(-c2ccsc2)cc1` were 7.74, 6.05 and 170 nM.
Take `O=C(NC1CCN(Cc2ccccc2)C1)c1ccc(-c2cccs2)cc1` (configuration not stated): the pKi was 8.52 in test [1] and 6.08 in test [2].
In the same order, the values of `O=C(NC1CCN(Cc2ccccc2)C1)c1ccc(-c2ccc(C(F)(F)F)cc2)cc1` (configuration not stated) are 7.77 and 5.10.
In the same order, the values of `O=C(NC1CCN(Cc2ccccc2)C1)c1ccc(-c2ccc(Cl)cc2)cc1` (configuration not stated) are 8.30 and 5.59.
Usually pIC50 stands for the IC50 on a negative log10 scale, so that one unit is a factor of ten. The low end stands for a large IC50, the high end for a small IC50. Regarding `O=C(NC1CCN(Cc2ccccc2)C1)c1ccc(-c2ccccc2)cc1` (configuration not stated), the pKi is 8.52 in test [1] and 6.22 in test [2]. In [7], this molecule gave a pIC50 of 5.82.
Consider `O=C(NC1CCN(Cc2ccccc2)C1)c1ccc(-c2ccc(F)cc2)cc1` (configuration not stated), for which the pKi in [1] is 8.10; in test [2], 6.92.
For the molecule `O=S(=O)(N[C@H]1CCN(Cc2ccccc2)C1)c1ccc(-c2cccs2)cc1`, the inhibition result in test [8] and in test [9] was “inactive” each time. The molecule also returned an inhibition in test [6] of 13%.
As to `O=C(NC1CCN(Cc2ccccc2)C1)c1ccc(-c2ccsc2)cc1` (configuration not stated), the values for the pKi in test [1] and in [2] were 8.70 and 5.92, respectively.
As for `O=C(N[C@H]1CCN(Cc2ccccc2)C1)c1ccc(-c2ccsc2)cc1`, the results for the pKi in test [1] and in test [2] were 8.70 and 6.00, respectively. The Ki in [3] was determined as 610 nM.
As to `Nc1cccc(-c2ccc(C(=O)NC3CCN(Cc4ccccc4)C3)cc2)c1` (configuration not stated), the pKi was 7.62 in test [1] and 5.30 in test [2].
